One block for each molecule: values may come before it.
Assays:
ANO 1 = type: cell-based, rat; details: for Effect on ANO 1 current density (channel activation): bath application of 20 µM TFP or 50 µM J-8 for 10–70 min
Method in brief: (§1)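 HEK 293 cells transiently transfected with rat ANO with C-terminal YFP tag; cells of similar YFP intensity recorded whole-cell. Bath (mM): 150 CsCl, 10 HEPES, 10 EGTA, pH 7.4. Pipette: 150 mM Cl−, 10 mM HEDTA, 10 mM HEPES, pH 7.0, free Ca2+ 0.7–62 µM. Ramps −80 to +80 mV (1 s), every 15 s from 2 min after breakthrough; current density in pA/pF.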

ANO 2 = type: cell-based, rat; details: for Effect on ANO 2 current density (channel activation): bath application of 20 µM TFP or 50 µM J-8 for 10–70 min
Method in brief: as §1

CaM = CaM (Bos taurus, UniProt P62157); assay: Badan fluorescence peptide-binding assay with CaM; details: 3 µM peptide, 1.5 µM CaM, free Ca2+ 0.007 to 10 µM
[1] = molecular target: Badan-labeled ANO 1 RCBM peptide, mutant m15,20 (rat); assay: other fluorescence titration
[2] = molecular target: Badan-labeled ANO 1 RCBM peptide, mutant m2,6 (rat); assay: other fluorescence titration
[3] = molecular target: Badan-labeled ANO 2 RCBM peptide, mutant m15,20 (rat); assay: other fluorescence titration
[4] = molecular target: Badan-labeled ANO 2 RCBM peptide, mutant m2,6 (rat); assay: other fluorescence titration

Molecule: NCCCCCCCCNS(=O)(=O)c1cccc2c(I)cccc12 [J-8]
Effect on ANO 1 current density (channel activation) (ANO 1): did not significantly reduce | Effect on ANO 2 current density (channel activation) (ANO 2): did not significantly reduce

Molecule: CN1CCN(CCCN2c3ccccc3Sc3ccc(C(F)(F)F)cc32)CC1 [TFP, trifluoperazine]
Effect on ANO 1 current density (channel activation) (ANO 1): did not significantly reduce | Effect on ANO 2 current density (channel activation) (ANO 2): did not significantly reduce

Molecule: CN[C@@H]1C[C@H]2O[C@@](C)([C@@H]1OC)n1c3ccccc3c3c4c(c5c6ccccc6n2c5c31)C(=O)NC4 [staurosporine]
Effect on ANO 1 channel activation or inactivation (ANO 1; 0.2–2 µM, 5–50 min, applied to the bath solution, 6 cells, unpublished data): did not detect any effect | Effect on ANO 2 channel activation or inactivation (ANO 2; 0.2–2 µM, 5–50 min, applied to the bath solution, 18 cells, unpublished data): did not detect any effect

CaM binding of Badan-labeled peptide (Ca2+-dependent change of emission spectra) (CaM): completely abolished CaM binding
Molecule: RKLEYEEEASYGVFYKEQPIDEVRK [ANO ctrl]

EC50 of free Ca^2+ for CaM binding [1]: 15.2 µM | EC50 of free Ca^2+ for CaM binding [2]: 12 µM | EC50 of free Ca^2+ for CaM binding [3]: 0.6 µM | EC50 of free Ca^2+ for CaM binding [4]: 6 µM
Molecule: wild-type calmodulin (wt CaM), purchased (from UniProt P0DP23 1-149) (natural protein)
